# According to ChEMBL document CHEMBL1153903, “Tethered thiazolidinone dimers as inhibitors of the bacterial type III secretion system” (Bioorg Med Chem Lett, 2009):
# Test: Inhibition of T3SS-dependent SipA secretion in Salmonella Typhimurium
# Design: species or system Salmonella enterica subsp. enterica serovar Typhimurium
# Procedure, shortened: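 Salmonella typhimurium type III secretion read out as secretion of the substrate SipA into culture supernatants. Supernatant proteins TCA-precipitated, resolved by SDS-PAGE and Western blotted with anti-SipA antibody; IC50 derived from the reduction in secreted SipA.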
row,SMILES,IC50 [µM]
1,COc1cc(/C=C2\S/C(=N\c3ccccc3)N(CCCCNC(=N)NCCN3C(=O)/C(=C/c4cc(OC)c(O)c(OC)c4)S/C3=N\c3ccccc3)C2=O)cc(OC)c1O,47
2,COc1cc(/C=C2\S/C(=N\c3ccccc3)N(CC(=O)Nc3cccc(NC(=O)CN4C(=O)/C(=C/c5cc(OC)c(O)c(OC)c5)S/C4=N\c4ccccc4)c3)C2=O)cc(OC)c1O,80
3,COc1cc(/C=C2\S/C(=N\c3ccccc3)N(CCNC(=O)C3CCCN3C(=O)CN3C(=O)/C(=C/c4cc(OC)c(O)c(OC)c4)S/C3=N\c3ccccc3)C2=O)cc(OC)c1O (configuration not stated),55
4,COc1cc(/C=C2\S/C(=N\c3ccccc3)N(CCCCCCNCCN3C(=O)/C(=C/c4cc(OC)c(O)c(OC)c4)S/C3=N\c3ccccc3)C2=O)cc(OC)c1O,65
5,COc1cc(/C=C2\S/C(=N\c3ccccc3)N(CCCNC(=O)CN3C(=O)/C(=C/c4cc(OC)c(O)c(OC)c4)S/C3=N\c3ccccc3)C2=O)cc(OC)c1O,48
6,COc1cc(/C=C2\S/C(=N\c3ccccc3)N(CCCNC(=O)[C@H](Cc3ccc(-c4ccccc4)cc3)NC(=O)[C@H](CCCN)N3C(=O)/C(=C/c4cc(OC)c(O)c(OC)c4)S/C3=N\c3ccccc3)C2=O)cc(OC)c1O,49
7,COc1cc(/C=C2\S/C(=N\c3ccccc3)N(CCCNC(=O)[C@H](CCCNC(=N)N)NC(=O)CN3C(=O)/C(=C/c4cc(OC)c(O)c(OC)c4)S/C3=N\c3ccccc3)C2=O)cc(OC)c1O,48
8,COc1cc(/C=C2\S/C(=N\c3ccccc3)N(c3ccccc3)C2=O)cc(OC)c1O,83

# Now those with a lower IC50, led by results:
row,IC50 [µM],SMILES
1,17,COc1cc(/C=C2\S/C(=N\c3ccccc3)N(CCCCCCNC(=O)CCCN3C(=O)/C(=C/c4cc(OC)c(O)c(OC)c4)S/C3=N\c3ccccc3)C2=O)cc(OC)c1O
2,5,COc1cc(/C=C2\S/C(=N\c3ccccc3)N(CCCCCCNC(=O)CN3C(=O)/C(=C/c4cc(OC)c(O)c(OC)c4)S/C3=N\c3ccccc3)C2=O)cc(OC)c1O
3,22,COc1cc(/C=C2\S/C(=N\c3ccccc3)N(CC(=O)Nc3ccccc3NC(=O)CN3C(=O)/C(=C/c4cc(OC)c(O)c(OC)c4)S/C3=N\c3ccccc3)C2=O)cc(OC)c1O
4,44,COc1cc(/C=C2\S/C(=N\c3ccccc3)N(CCN3CCN(CCN4C(=O)/C(=C/c5cc(OC)c(O)c(OC)c5)S/C4=N\c4ccccc4)CC3)C2=O)cc(OC)c1O
